Tests used:
[1] = molecular target: T1, Human immunodeficiency virus type 1 protease (Human immunodeficiency virus 1, UniProt Q72874); test: Binding affinity against HIV-1 protease
Method in brief: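 Ki from the activity of 20 nM HIV-1 protease across a matrix of substrate (HIV substrate III at 10, 20, 50 and 100 µM) and at least three inhibitor levels: roughly the estimated Ki and 2–4 times it. Tight-binding rate equation fitted by nonlinear regression. Buffer and read-out as in the spectrophotometric cleavage assay.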

[2] = molecular target: T1, Human immunodeficiency virus type 1 protease; test: Inhibition concentration against HIV-1 protease
Method in brief: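 Purified HIV-1 protease (30 nM) added after 5 min preincubation of 60.8 µM chromophoric HIV substrate III with inhibitor (DMSO, final below 2.5%). Buffer: 50 mM each glycine, sodium acetate, MES and Tris-HCl, 1.0 M NaCl, 1 mM EDTA, 1 mM DTT, pH 5.5, 37 °C. Cleavage rate from absorbance change at 300 nm. IC50 from activity versus log inhibitor concentration.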

[3] = molecular target: Human immunodeficiency virus type 1 protease (Human immunodeficiency virus 1) (UniProt Q72874); conditions: 10 uM

| inhibition [3] | Compound | Ki [1] | IC50 [2] |
| --- | --- | --- | --- |
|  | O=C1N(Cc2ccc(CO)cc2)[C@H](COc2ccccc2)[C@H](O)[C@@H](O)[C@@H](COc2ccccc2)N1Cc1ccc(CO)cc1 | 0.23 nM | 10 nM |
|  | O=S1(=O)N(Cc2ccccc2)[C@H](CCc2ccccc2)[C@H](O)[C@@H](O)[C@@H](CCc2ccccc2)N1Cc1ccccc1 | 14.7 nM | 200 nM |
|  | O=S1(=O)N(Cc2ccccc2)[C@H](COc2ccccc2)[C@H](O)[C@@H](O)[C@@H](COc2ccccc2)N1Cc1ccccc1 |  | 200 nM |
|  | O=C1N(Cc2ccccc2)[C@H](CCCc2ccccc2)[C@H](O)[C@@H](O)[C@@H](CCCc2ccccc2)N1Cc1ccccc1 | 570 nM | 10000 nM |
|  | O=C1N(Cc2ccc(CO)cc2)[C@H](Cc2ccccc2)[C@H](O)[C@@H](O)[C@@H](Cc2ccccc2)N1Cc1ccc(CO)cc1 [DMP-323] |  | 15 nM |
| 10% | O=C1N(Cc2ccccc2)[C@@H](COc2ccccc2)[C@H](O)[C@@H](O)[C@H](COc2ccccc2)N1Cc1ccccc1 |  |  |
|  | COC(=O)c1ccc(CN2C(=O)N(Cc3ccc(C(=O)OC)cc3)[C@H](COc3ccccc3)[C@H](O)[C@@H](O)[C@H]2COc2ccccc2)cc1 |  | 8000 nM |
|  | O=C1N(Cc2ccccc2)[C@H](COc2ccccc2)[C@H](O)[C@@H](O)[C@@H](COc2ccccc2)N1Cc1ccccc1 |  | 80 nM |
| 0% | O=C1N(Cc2ccccc2)[C@H](COc2ccccc2)[C@@H](O)[C@H](O)[C@@H](COc2ccccc2)N1Cc1ccccc1 |  |  |
|  | O=C1N(Cc2ccccc2)[C@H](CCc2ccccc2)[C@H](O)[C@@H](O)[C@@H](CCc2ccccc2)N1Cc1ccccc1 | 214 nM | 4000 nM |
| 15% | O=C1N(Cc2ccccc2)[C@@H](COc2ccccc2)[C@@H](O)[C@H](O)[C@H](COc2ccccc2)N1Cc1ccccc1 |  |  |
